According to ChEMBL document CHEMBL3808372, “Identification of quinones as novel PIM1 kinase inhibitors” (Bioorg Med Chem Lett, 2016):

Columns and labels:
Set-up in all cases: scale not given: the % may be the effect or the level left
[1] = target: Proto-oncogene tyrosine-protein kinase receptor Ret (Homo sapiens) (UniProt P07949); assay: Inhibition of human RET (713 to 1014 amino acid residues) expressed in bacterial system assessed as enzyme activity at 10 uM by KINOMEScan assay
Outline: (§1)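 Commercial KINOMEscan binding panel of 100 kinases, test compound at 10 μM. Results are primary-screen binding interactions expressed as % Ctrl = (test compound signal − positive control signal)/(negative control signal − positive control signal) × 100. Lower % Ctrl means stronger binding.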

[2] = target: Dual specificity mitogen-activated protein kinase kinase 1 (Homo sapiens) (UniProt Q02750); assay: Inhibition of full length human MEK1 assessed as enzyme activity at 10 uM by KINOMEScan assay
Chain of Dual specificity mitogen-activated protein kinase kinase 1 (Homo sapiens) (Q02750 whole entry): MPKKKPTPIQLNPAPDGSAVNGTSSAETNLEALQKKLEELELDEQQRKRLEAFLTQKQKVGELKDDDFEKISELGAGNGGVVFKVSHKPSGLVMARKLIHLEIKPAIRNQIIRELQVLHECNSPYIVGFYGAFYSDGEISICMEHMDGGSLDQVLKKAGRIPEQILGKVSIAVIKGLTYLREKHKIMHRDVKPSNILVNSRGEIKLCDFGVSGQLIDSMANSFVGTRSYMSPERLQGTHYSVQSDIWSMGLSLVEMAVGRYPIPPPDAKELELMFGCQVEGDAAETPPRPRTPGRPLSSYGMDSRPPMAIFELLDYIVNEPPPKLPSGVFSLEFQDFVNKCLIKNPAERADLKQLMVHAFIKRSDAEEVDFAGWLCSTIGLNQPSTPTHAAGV
Outline: (§2)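 Competition binding screen on a 100-kinase KINOMEscan panel, compound tested at a single 10 μM concentration. Primary binding read-out expressed as % Ctrl = (test compound signal − positive control signal)/(negative control signal − positive control signal) × 100, with lower values meaning stronger binding.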

[3] = target: Testis-specific serine/threonine-protein kinase 1 (Homo sapiens) (UniProt Q9BXA7); assay: Inhibition of full length human TSSK1B expressed in bacterial system assessed as enzyme activity at 10 uM by KINOMEScan assay; outline: as §2
Chain of Testis-specific serine/threonine-protein kinase 1 (Homo sapiens) (Q9BXA7 whole entry, the tested form may be a part): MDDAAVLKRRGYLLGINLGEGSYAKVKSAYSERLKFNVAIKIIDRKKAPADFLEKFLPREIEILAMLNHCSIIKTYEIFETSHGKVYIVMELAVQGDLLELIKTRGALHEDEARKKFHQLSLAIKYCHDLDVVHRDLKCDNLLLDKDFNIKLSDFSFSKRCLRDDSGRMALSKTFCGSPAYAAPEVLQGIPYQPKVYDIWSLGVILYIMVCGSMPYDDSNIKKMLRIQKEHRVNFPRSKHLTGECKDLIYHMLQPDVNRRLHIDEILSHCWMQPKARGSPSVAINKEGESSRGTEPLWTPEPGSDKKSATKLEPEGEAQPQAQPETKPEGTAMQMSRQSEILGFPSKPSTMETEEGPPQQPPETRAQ

[4] = target: Vascular endothelial growth factor receptor 2 (Homo sapiens) (UniProt P35968); assay: Inhibition of human VEGFR2 (787 to 1253 amino acid residues) assessed as enzyme activity at 10 uM by KINOMEScan assay; outline: as §1
[5] = test system: Mast/stem cell growth factor receptor Kit (Homo sapiens), P10721 [D816V]; assay: Inhibition of human KIT D816V mutant (571 to 952 amino acid residues) expressed in bacterial system assessed as enzyme activity at 10 uM by KINOMEScan assay; outline: as §1
[6] = target: Serine/threonine-protein kinase PLK3 (Homo sapiens) (UniProt Q9H4B4); assay: Inhibition of human PLK3 (42 to 334 amino acid residues) assessed as enzyme activity at 10 uM by KINOMEScan assay
Chain of Serine/threonine-protein kinase PLK3 (Homo sapiens) (Q9H4B4 whole entry, looked up, the tested form may be a part): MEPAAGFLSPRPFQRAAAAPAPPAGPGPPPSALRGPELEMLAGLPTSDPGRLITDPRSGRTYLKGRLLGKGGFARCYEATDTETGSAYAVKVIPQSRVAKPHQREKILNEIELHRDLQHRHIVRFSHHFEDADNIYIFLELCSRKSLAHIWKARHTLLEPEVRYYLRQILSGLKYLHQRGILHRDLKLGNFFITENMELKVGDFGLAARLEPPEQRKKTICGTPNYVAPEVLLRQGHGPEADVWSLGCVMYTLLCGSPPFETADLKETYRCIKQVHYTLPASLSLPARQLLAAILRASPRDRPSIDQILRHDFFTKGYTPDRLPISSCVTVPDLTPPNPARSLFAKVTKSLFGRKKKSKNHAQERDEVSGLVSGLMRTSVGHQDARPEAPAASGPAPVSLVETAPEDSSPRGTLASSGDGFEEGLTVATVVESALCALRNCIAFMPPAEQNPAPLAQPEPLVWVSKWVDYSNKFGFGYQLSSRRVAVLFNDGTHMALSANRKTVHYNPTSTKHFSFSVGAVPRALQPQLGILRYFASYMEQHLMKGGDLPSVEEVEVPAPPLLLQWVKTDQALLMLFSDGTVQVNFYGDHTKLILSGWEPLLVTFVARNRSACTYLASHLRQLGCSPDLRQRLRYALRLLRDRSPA
Outline: (§3)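 Single-concentration competition binding screen (KINOMEscan) across a 100-kinase panel at 10 μM. Primary binding read-out is reported as % of control: (test signal − positive-control signal)/(negative-control signal − positive-control signal) × 100. Lower values indicate stronger binding.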

[7] = target: Tyrosine-protein kinase JAK3 (Homo sapiens) (UniProt P52333); assay: Inhibition of human JAK3 JH1 catalytic domain (781 to 1124 amino acid residues) assessed as enzyme activity at 10 uM by KINOMEScan assay; outline: as §2
[8] = target: Inhibitor of nuclear factor kappa-B kinase subunit beta (Homo sapiens) (UniProt O14920); assay: Inhibition of full length human IKK-beta assessed as enzyme activity at 10 uM by KINOMEScan assay; outline: as §2
[9] = target: Serine/threonine-protein kinase 32C (Homo sapiens) (UniProt Q86UX6); assay: Inhibition of human YANK3 (68 to 486 amino acid residues) expressed in bacterial system assessed as enzyme activity at 10 uM by KINOMEScan assay; outline: as §3
Chain of Serine/threonine-protein kinase 32C (Homo sapiens) (Q86UX6 whole entry, the tested form may be a part): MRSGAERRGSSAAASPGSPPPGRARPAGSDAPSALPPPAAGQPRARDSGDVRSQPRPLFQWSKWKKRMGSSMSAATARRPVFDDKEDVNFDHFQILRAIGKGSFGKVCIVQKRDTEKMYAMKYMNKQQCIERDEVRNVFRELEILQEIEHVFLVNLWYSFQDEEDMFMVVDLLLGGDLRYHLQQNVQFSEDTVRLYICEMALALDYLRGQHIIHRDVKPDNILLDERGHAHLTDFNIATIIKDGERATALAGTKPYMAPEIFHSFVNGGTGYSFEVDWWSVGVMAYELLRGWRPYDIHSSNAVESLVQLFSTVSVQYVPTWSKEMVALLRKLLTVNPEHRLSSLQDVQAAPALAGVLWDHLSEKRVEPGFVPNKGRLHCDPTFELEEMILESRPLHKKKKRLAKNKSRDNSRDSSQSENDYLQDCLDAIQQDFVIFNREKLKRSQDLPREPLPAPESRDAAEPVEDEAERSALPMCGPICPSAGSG

[10] = target: Serine/threonine-protein kinase PAK 1 (Homo sapiens) (UniProt Q13153); assay: Inhibition of human PAK1 (149 to 545 amino acid residues) expressed in bacterial system assessed as enzyme activity at 10 uM by KINOMEScan assay; outline: as §2
[11] = test system: Serine/threonine-protein kinase B-raf (Homo sapiens), P15056 [V600E]; assay: Inhibition of human BRAF V600E mutant (429 to 741 amino acid residues) assessed as enzyme activity at 10 uM by KINOMEScan assay; outline: as §2
[12] = target: Tyrosine-protein kinase ZAP-70 (Homo sapiens) (UniProt P43403); assay: Inhibition of human ZAP70 (20 to 299 amino acid residues) assessed as enzyme activity at 10 uM by KINOMEScan assay; outline: as §1
[13] = target: Cyclin-dependent kinase 11B (Homo sapiens) (UniProt P21127); assay: Inhibition of human CDK11 (1 to 360 amino acid residues) assessed as enzyme activity at 10 uM by KINOMEScan assay expressed in bacterial system assessed as enzyme activity at 10 uM by KINOMEScan assay; outline: as §1
[14] = target: Aurora kinase B (Homo sapiens) (UniProt Q96GD4); assay: Inhibition of human AURKB (25 to 303 amino acid residues) assessed as enzyme activity at 10 uM by KINOMEScan assay; outline: as §2
[15] = target: Tyrosine-protein kinase BTK (Homo sapiens) (UniProt Q06187); assay: Inhibition of full length human BTK assessed as enzyme activity at 10 uM by KINOMEScan assay; outline: as §1
Chain of Tyrosine-protein kinase BTK (Homo sapiens) (Q06187 whole entry, the tested form may be a part): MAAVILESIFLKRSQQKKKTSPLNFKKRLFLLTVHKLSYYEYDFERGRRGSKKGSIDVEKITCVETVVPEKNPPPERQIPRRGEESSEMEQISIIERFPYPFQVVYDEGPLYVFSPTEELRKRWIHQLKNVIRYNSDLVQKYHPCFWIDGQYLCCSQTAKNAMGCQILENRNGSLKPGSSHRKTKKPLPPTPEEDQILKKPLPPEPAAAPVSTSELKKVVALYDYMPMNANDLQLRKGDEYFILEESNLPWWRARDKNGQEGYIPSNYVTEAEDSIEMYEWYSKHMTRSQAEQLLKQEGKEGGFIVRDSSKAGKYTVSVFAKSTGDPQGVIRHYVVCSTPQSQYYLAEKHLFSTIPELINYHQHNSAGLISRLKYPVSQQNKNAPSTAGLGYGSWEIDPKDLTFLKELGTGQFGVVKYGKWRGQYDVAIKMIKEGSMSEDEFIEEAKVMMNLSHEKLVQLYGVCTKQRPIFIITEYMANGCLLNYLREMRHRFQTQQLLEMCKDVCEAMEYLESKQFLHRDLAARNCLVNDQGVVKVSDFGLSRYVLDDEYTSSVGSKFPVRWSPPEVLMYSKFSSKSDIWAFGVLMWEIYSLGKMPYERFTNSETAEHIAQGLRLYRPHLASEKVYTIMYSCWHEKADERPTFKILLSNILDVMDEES

[16] = target: Serine/threonine-protein kinase pim-3 (Homo sapiens) (UniProt Q86V86); assay: Inhibition of human PIM3 (16 to 317 amino acid residues) expressed in bacterial system assessed as enzyme activity at 10 uM by KINOMEScan assay; outline: as §3
[17] = target: Serine/threonine-protein kinase PAK 2 (Homo sapiens) (UniProt Q13177); assay: Inhibition of human PAK2 (151 to 525 amino acid residues) expressed in bacterial system assessed as enzyme activity at 10 uM by KINOMEScan assay; outline: as §2
[18] = target: Serine/threonine-protein kinase PLK1 (Homo sapiens) (UniProt P53350); assay: Inhibition of human PLK1 (33 to 325 amino acid residues) assessed as enzyme activity at 10 uM by KINOMEScan assay; outline: as §3
[19] = target: Platelet-derived growth factor receptor beta (Homo sapiens) (UniProt P09619); assay: Inhibition of human PDGFRB (582 to 1009 amino acid residues) expressed in bacterial system assessed as enzyme activity at 10 uM by KINOMEScan assay; outline: as §1
[20] = target: RAF proto-oncogene serine/threonine-protein kinase (Homo sapiens) (UniProt P04049); assay: Inhibition of human RAF1 (330 to 640 amino acid residues) expressed in bacterial system assessed as enzyme activity at 10 uM by KINOMEScan assay; outline: as §1
[21] = target: Receptor-type tyrosine-protein kinase FLT3 (Homo sapiens) (UniProt P36888); assay: Inhibition of human FLT3 (646 to 1225 amino acid residues) assessed as enzyme activity at 10 uM by KINOMEScan assay expressed in bacterial system assessed as enzyme activity at 10 uM by KINOMEScan assay; outline: as §2
Chain of Receptor-type tyrosine-protein kinase FLT3 (Homo sapiens) (P36888 whole entry, the tested form may be a part): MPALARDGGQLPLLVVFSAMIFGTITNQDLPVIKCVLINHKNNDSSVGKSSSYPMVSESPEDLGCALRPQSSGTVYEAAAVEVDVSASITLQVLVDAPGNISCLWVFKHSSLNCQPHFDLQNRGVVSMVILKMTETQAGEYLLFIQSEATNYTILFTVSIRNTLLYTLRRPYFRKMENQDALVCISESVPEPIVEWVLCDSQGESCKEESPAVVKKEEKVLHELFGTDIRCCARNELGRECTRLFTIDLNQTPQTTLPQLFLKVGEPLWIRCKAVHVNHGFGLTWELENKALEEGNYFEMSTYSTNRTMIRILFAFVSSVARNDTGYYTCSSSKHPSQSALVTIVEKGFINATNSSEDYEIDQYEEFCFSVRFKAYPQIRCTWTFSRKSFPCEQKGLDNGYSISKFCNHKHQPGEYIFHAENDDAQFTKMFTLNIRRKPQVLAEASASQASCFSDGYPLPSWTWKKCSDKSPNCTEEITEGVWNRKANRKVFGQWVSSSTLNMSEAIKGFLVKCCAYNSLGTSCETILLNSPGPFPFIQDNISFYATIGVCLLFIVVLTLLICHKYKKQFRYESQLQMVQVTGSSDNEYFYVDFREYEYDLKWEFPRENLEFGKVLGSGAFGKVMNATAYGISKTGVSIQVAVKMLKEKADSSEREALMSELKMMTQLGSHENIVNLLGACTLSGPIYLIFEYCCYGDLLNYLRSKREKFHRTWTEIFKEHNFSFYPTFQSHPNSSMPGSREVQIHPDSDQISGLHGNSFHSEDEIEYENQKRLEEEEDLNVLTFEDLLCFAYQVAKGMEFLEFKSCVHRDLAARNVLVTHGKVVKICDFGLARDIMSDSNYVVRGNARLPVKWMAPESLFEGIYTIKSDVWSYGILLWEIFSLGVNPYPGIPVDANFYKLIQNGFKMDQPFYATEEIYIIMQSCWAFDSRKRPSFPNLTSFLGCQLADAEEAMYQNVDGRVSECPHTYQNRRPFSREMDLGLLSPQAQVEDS

[22] = target: Hepatocyte growth factor receptor (Homo sapiens) (UniProt P08581); assay: Inhibition of human MET (1010 to 1367 amino acid residues) expressed in bacterial system assessed as enzyme activity at 10 uM by KINOMEScan assay; outline: as §1
[23] = target: Ribosomal protein S6 kinase alpha-2 (Homo sapiens) (UniProt Q15349); assay: Inhibition of human RSK2 Kin.Dom.1-N-terminal (1 to 394 amino acid residues) assessed as enzyme activity at 10 uM by KINOMEScan assay; outline: as §3
[24] = target: Platelet-derived growth factor receptor alpha (Homo sapiens) (UniProt P16234); assay: Inhibition of human PDGFRA (575 to 1002 amino acid residues) assessed as enzyme activity at 10 uM by KINOMEScan assay; outline: as §1
Chain of Platelet-derived growth factor receptor alpha (Homo sapiens) (P16234 whole entry, the tested form may be a part): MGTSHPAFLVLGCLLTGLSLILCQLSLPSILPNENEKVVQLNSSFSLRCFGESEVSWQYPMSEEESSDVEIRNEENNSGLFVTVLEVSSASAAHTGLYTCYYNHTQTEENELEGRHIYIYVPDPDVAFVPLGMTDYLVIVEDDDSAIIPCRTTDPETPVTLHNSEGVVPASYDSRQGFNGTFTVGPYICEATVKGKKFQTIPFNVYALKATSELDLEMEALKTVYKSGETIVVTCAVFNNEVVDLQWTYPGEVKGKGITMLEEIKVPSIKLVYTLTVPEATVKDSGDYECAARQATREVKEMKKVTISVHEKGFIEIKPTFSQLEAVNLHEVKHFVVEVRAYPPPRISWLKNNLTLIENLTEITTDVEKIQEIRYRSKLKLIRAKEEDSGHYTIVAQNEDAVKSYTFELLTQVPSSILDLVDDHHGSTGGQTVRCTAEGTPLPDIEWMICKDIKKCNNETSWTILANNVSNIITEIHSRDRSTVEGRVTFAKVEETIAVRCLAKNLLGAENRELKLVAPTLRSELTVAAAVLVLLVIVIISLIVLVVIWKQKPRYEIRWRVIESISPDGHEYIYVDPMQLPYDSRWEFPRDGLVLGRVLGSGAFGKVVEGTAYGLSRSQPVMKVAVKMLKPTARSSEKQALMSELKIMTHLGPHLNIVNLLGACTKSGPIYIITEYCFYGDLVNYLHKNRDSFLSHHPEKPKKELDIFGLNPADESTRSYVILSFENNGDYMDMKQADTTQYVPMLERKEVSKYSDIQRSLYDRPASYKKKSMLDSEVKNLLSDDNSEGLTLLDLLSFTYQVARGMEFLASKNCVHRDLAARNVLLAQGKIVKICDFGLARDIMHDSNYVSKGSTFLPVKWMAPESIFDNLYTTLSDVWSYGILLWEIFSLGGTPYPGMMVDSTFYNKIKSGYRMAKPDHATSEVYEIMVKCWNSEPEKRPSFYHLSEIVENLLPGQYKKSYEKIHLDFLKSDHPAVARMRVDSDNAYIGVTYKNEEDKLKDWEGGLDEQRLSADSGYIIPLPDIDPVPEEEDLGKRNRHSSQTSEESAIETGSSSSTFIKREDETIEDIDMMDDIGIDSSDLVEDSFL

[25] = target: TGF-beta receptor type-1 (Homo sapiens) (UniProt P36897); assay: Inhibition of human TGFBR1 (179 to 503 amino acid residues) expressed in bacterial system assessed as enzyme activity at 10 uM by KINOMEScan assay; outline: as §1

Compound: O=C1C2=C(C(=O)c3c(O)ccc(O)c31)[C@@H](O)[C@@H](O)[C@@H](O)C2
- Activity [1]: 100%
- Activity [2]: 92%
- Activity [3]: 89%
- Activity [4]: 100%
- Activity [5]: 100%
- Activity [6]: 54%
- Activity [7]: 61%
- Activity [8]: 91%
- Activity [9]: 89%
- Activity [10]: 93%
- Activity [11]: 70%
- Activity [12]: 100%
- Activity [13]: 86%
- Activity [14]: 72%
- Activity [15]: 100%
- Activity [16]: 36%
- Activity [17]: 57%
- Activity [18]: 96%
- Activity [19]: 100%
- Activity [20]: 100%
- Activity [21]: 84%
- Activity [22]: 100%
- Activity [23]: 53%
- Activity [24]: 100%
- Activity [25]: 100%
